# Reference: ChEMBL document CHEMBL4229342, “Synthesis of novel proxyphylline derivatives with dual Anti-Candida albicans and anticancer activity” (Eur J Med Chem, 2018)
# Key:
# Assay type in all cases: functional
# CCRF-CEM [1] = test: Antiproliferative activity against human CCRF-CEM cells assessed as cell viability at 50 uM after 72 hrs by MTT assay; settings: read-out: Activity
# In short: (§1)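 MTT viability assay in CCRF-CEM and MCF-7 cells after 72 h exposure at 25, 50, 100 and 200 µM. Results are relative to control cells without inhibitor in 0.5% DMSO. Done in triplicate; values are means ± SD of three independent experiments.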
# Candida albicans [2] = test: Growth inhibition of Candida albicans ATCC 90028 at 1 ug/ml incubated for 4 hrs at 35 degC by broth microdilution method relative to control; settings: ATCC 90028, 4 h, read-out: GI
# Candida albicans [3] = test: Growth inhibition of Candida albicans ATCC 90028 at 0.125 ug/ml incubated for 18 hrs at 35 degC by broth microdilution method relative to control; settings: ATCC 90028, 18 h, read-out: GI
# Candida albicans [4] = test: Growth inhibition of Candida albicans ATCC 90028 at 8 ug/ml incubated for 18 hrs at 35 degC by broth microdilution method relative to control; settings: ATCC 90028, 18 h, read-out: GI
# Candida albicans [5] = test: Growth inhibition of Candida albicans ATCC 90028 at 0.0625 ug/ml incubated for 18 hrs at 35 degC by broth microdilution method relative to control; settings: ATCC 90028, 18 h, read-out: GI
# CCRF-CEM [6] = test: Antiproliferative activity against human CCRF-CEM cells assessed as cell viability at 200 uM after 72 hrs by MTT assay; settings: read-out: Activity; in short: as §1
# Candida albicans [7] = test: Growth inhibition of Candida albicans ATCC 90028 at 0.0313 ug/ml incubated for 18 hrs at 35 degC by broth microdilution method relative to control; settings: ATCC 90028, 18 h, read-out: GI
# Candida albicans [8] = test: Fungicidal activity against Candida albicans ATCC 90028 assessed as log reduction in cell viability at 16 ug/ml after 48 hrs at 35 degC
# In short: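 MFC assay on C. albicans ATCC 90028 following M27-A3, at the molar equivalent of 16 µg/mL. CFU of treated cells were compared with CFU of the untreated inoculum. Activity is given as lg R = lg CFU/mL control − lg CFU/mL treated, and lg R ≥3 was defined as fungicidal. Values are means of two independent experiments.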
# MCF7 [9] = test: Antiproliferative activity against human MCF7 cells assessed as cell viability at 50 uM after 72 hrs by MTT assay; settings: MCF7, 72 h, read-out: Activity; in short: as §1
# CCRF-CEM [10] = test: Antiproliferative activity against human CCRF-CEM cells assessed as cell viability at 25 uM after 72 hrs by MTT assay; settings: read-out: Activity; in short: as §1
# Candida albicans [11] = test: Growth inhibition of Candida albicans ATCC 90028 at 16 ug/ml incubated for 48 hrs at 35 degC by broth microdilution method relative to control; settings: ATCC 90028, 48 h, read-out: GI
# Candida albicans [12] = test: Growth inhibition of Candida albicans ATCC 90028 at 1 ug/ml incubated for 18 hrs at 35 degC by broth microdilution method relative to control; settings: ATCC 90028, 18 h, read-out: GI
# Candida albicans [13] = test: Growth inhibition of Candida albicans ATCC 90028 at 0.5 ug/ml incubated for 4 hrs at 35 degC by broth microdilution method relative to control; settings: ATCC 90028, 4 h, read-out: GI
# MCF7 [14] = test: Antiproliferative activity against human MCF7 cells assessed as cell viability at 25 uM after 72 hrs by MTT assay; settings: MCF7, 72 h, read-out: Activity; in short: as §1
# Candida albicans [15] = test: Growth inhibition of Candida albicans ATCC 90028 at 2 ug/ml incubated for 4 hrs at 35 degC by broth microdilution method relative to control; settings: ATCC 90028, 4 h, read-out: GI
# Candida albicans [16] = test: Growth inhibition of Candida albicans ATCC 90028 at 0.0313 ug/ml incubated for 4 hrs at 35 degC by broth microdilution method relative to control; settings: ATCC 90028, 4 h, read-out: GI
# Candida albicans [17] = test: Growth inhibition of Candida albicans ATCC 90028 at 16 ug/ml incubated for 18 hrs at 35 degC by broth microdilution method relative to control; settings: ATCC 90028, 18 h, read-out: GI
# MCF7 [18] = test: Antiproliferative activity against human MCF7 cells assessed as cell viability at 200 uM after 72 hrs by MTT assay; settings: MCF7, 72 h, read-out: Activity; in short: as §1
# Candida albicans [19] = test: Growth inhibition of Candida albicans ATCC 90028 at 0.5 ug/ml incubated for 18 hrs at 35 degC by broth microdilution method relative to control; settings: ATCC 90028, 18 h, read-out: GI
# Candida albicans [20] = test: Growth inhibition of Candida albicans ATCC 90028 at 0.25 ug/ml incubated for 18 hrs at 35 degC by broth microdilution method relative to control; settings: ATCC 90028, 18 h, read-out: GI
# Candida albicans [21] = test: Growth inhibition of Candida albicans ATCC 90028 at 8 ug/ml incubated for 48 hrs at 35 degC by broth microdilution method relative to control; settings: ATCC 90028, 48 h, read-out: GI
# Candida albicans [22] = test: Growth inhibition of Candida albicans ATCC 90028 at 4 ug/ml incubated for 18 hrs at 35 degC by broth microdilution method relative to control; settings: ATCC 90028, 18 h, read-out: GI
# Candida albicans [23] = test: Growth inhibition of Candida albicans ATCC 90028 at 0.25 ug/ml incubated for 4 hrs at 35 degC by broth microdilution method relative to control; settings: ATCC 90028, 4 h, read-out: GI
# Candida albicans [24] = test: Growth inhibition of Candida albicans ATCC 90028 at 2 ug/ml incubated for 18 hrs at 35 degC by broth microdilution method relative to control; settings: ATCC 90028, 18 h, read-out: GI
# CCRF-CEM [25] = test: Antiproliferative activity against human CCRF-CEM cells assessed as cell viability at 100 uM after 72 hrs by MTT assay; settings: read-out: Activity; in short: as §1
# Candida albicans [26] = test: Growth inhibition of Candida albicans ATCC 90028 at 8 ug/ml incubated for 4 hrs at 35 degC by broth microdilution method relative to control; settings: ATCC 90028, 4 h, read-out: GI
# Candida albicans [27] = test: Growth inhibition of Candida albicans ATCC 90028 at 0.0625 ug/ml incubated for 4 hrs at 35 degC by broth microdilution method relative to control; settings: ATCC 90028, 4 h, read-out: GI
# MCF7 [28] = test: Antiproliferative activity against human MCF7 cells assessed as cell viability at 100 uM after 72 hrs by MTT assay; settings: MCF7, 72 h, read-out: Activity; in short: as §1
# Candida albicans [29] = test: Growth inhibition of Candida albicans ATCC 90028 at 0.125 ug/ml incubated for 4 hrs at 35 degC by broth microdilution method relative to control; settings: ATCC 90028, 4 h, read-out: GI
SMILES,viability at 50 µM (CCRF-CEM [1]) [%],inhibition of growth at 1 µg/mL (Candida albicans [2]) [%],inhibition of growth at 0.125 µg/mL (Candida albicans [3]) [%],inhibition of growth at 8 µg/mL (Candida albicans [4]) [%],inhibition of growth at 0.0625 µg/mL (Candida albicans [5]) [%],viability at 200 µM (CCRF-CEM [6]) [%],inhibition of growth at 0.0313 µg/mL (Candida albicans [7]) [%],log(activity) (Candida albicans [8]),viability at 50 µM (MCF7 [9]) [%],viability at 25 µM (CCRF-CEM [10]) [%],inhibition of growth at 16 µg/mL (Candida albicans [11]) [%],inhibition of growth at 1 µg/mL (Candida albicans [12]) [%],inhibition of growth at 0.5 µg/mL (Candida albicans [13]) [%],viability at 25 µM (MCF7 [14]) [%],inhibition of growth at 2 µg/mL (Candida albicans [15]) [%],inhibition of growth at 0.0313 µg/mL (Candida albicans [16]) [%],inhibition of growth at 16 µg/mL (Candida albicans [17]) [%],viability at 200 µM (MCF7 [18]) [%],inhibition of growth at 0.5 µg/mL (Candida albicans [19]) [%],inhibition of growth at 0.25 µg/mL (Candida albicans [20]) [%],further results
COC(C(=O)OC(C)Cn1cnc2c1c(=O)n(C)c(=O)n2C)c1ccc2ccccc2c1 (stereo not drawn),28.2,99,99.1,99,99.1,15,99,0.4,86.3,84.7,99,99.1,99.1,93.5,99.1,99.1,99.2,68.8,99.2,99,inhibition of growth at 8 µg/mL (Candida albicans [21]): 99%; inhibition of growth at 4 µg/mL (Candida albicans [22]): 99%; inhibition of growth at 0.25 µg/mL (Candida albicans [23]): 99.1%; inhibition of growth at 2 µg/mL (Candida albicans [24]): 99%; viability at 100 µM (CCRF-CEM [25]): 27.6%; inhibition of growth at 8 µg/mL (Candida albicans [26]): 99%; inhibition of growth at 0.0625 µg/mL (Candida albicans [27]): 99.1%; viability at 100 µM (MCF7 [28]): 83.7%; inhibition of growth at 0.125 µg/mL (Candida albicans [29]): 99%
CC(Cn1cnc2c1c(=O)n(C)c(=O)n2C)OC(=O)N1c2ccccc2Sc2ccccc21 (stereo not drawn),77.4,99,99.9,99.7,99.9,47.1,100,0.3,89.9,105,99.2,99.8,99.5,90.5,99.2,99.3,100,37,99.8,100,inhibition of growth at 8 µg/mL (Candida albicans [21]): 99.2%; inhibition of growth at 4 µg/mL (Candida albicans [22]): 99.9%; inhibition of growth at 0.25 µg/mL (Candida albicans [23]): 99.5%; inhibition of growth at 2 µg/mL (Candida albicans [24]): 99.8%; viability at 100 µM (CCRF-CEM [25]): 33.8%; inhibition of growth at 8 µg/mL (Candida albicans [26]): 99.5%; inhibition of growth at 0.0625 µg/mL (Candida albicans [27]): 99.2%; viability at 100 µM (MCF7 [28]): 73.4%; inhibition of growth at 0.125 µg/mL (Candida albicans [29]): 99.2%
